Assay results published in ChEMBL document CHEMBL2331109, “Inhibitors of human immunodeficiency virus type 1 (HIV-1) attachment. 12. Structure-activity relationships associated with 4-fluoro-6-azaindole derivatives leading to the identification of 1-(4-benzoylpiperazin-1-yl)-2-(4-fluoro-7-[1,2,3]triazol-1-yl-1h-pyrrolo[2,3-c]pyridin-3-yl)ethane-1,2-dione …” (J Med Chem, 2013).
Converted amounts (≈) assume the structure as drawn.

Legend:
[1] = Aqueous solubility of the compound; format: physicochemical; conditions: buffer
[2] = Drug absorption in human colon at 200 mg, po measured between 12 to 96 hrs; format: ADME, organism-based; conditions: in vivo
How it was run: (§1)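 Healthy subjects given 200 mg as a spray-dried capsule, fasted, with plasma sampled 0–96 h. Bioavailability is relative to a 20 mg oral solution, based on dose-normalized AUC(INF).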

[3] = Oral bioavailability in human at 200 mg administered as capsule formulation; format: ADME, organism-based; conditions: in vivo; how it was run: as §1
Plasma = experiment: Plasma concentration in human at 20 mg, po administered as solution measured after 16 hrs; format: ADME, organism-based; conditions: in vivo, BLD = below limit of detection
[4] = Half life in human at 20 mg, po administered as solution measured between 2 and 12 hrs post-dosing; format: ADME, organism-based; conditions: in vivo
[5] = Cmax in rat at 5 mg/kg, po; format: ADME, organism-based; set-up: dose 5 mg/kg, route oral; conditions: in vivo
[6] = (§2) AUC in rat at 5 mg/kg, po at 24 hrs; format: ADME, organism-based, Plasma; set-up: time < 24 hr, dose 5 mg/kg, route oral; conditions: plasma
[7] = (§3) Oral bioavailability in rat at 5 mg/kg; format: ADME, organism-based; conditions: in vivo
[8] = Clearance in human liver microsomes; format: ADME, Microsome; conditions: read-out: CLH
[9] = Volume of distribution at steady state in iv dosed rat; format: ADME, organism-based; conditions: in vivo, read-out: Vdss
How it was run: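 Rats dosed intravenously in PEG 400/ethanol (90:10 v/v); steady-state volume of distribution taken from the iv plasma profile.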

Rattus norvegicus [10] = experiment: as §2; format: ADME, organism-based, Plasma; set-up: time < 24 hr, dose 5 mg/kg, route oral; conditions: in vivo, 24 h
Rattus norvegicus [11] = experiment: as §3; format: ADME, organism-based; conditions: in vivo
[12] = Clearance in iv dosed rat; format: ADME, organism-based; conditions: in vivo

Which results are given for `O=C(C(=O)N1CCN(C(=O)c2ccccc2)CC1)c1c[nH]c2c(-n3ccnn3)ncc(F)c12`?
solubility [1]: 7 µg/mL (≈ 15.6 µM); Drug absorption [2]: Active; bioavailability [3]: 30%; Cp (Plasma): BLD; half-life [4]: 1.4 h; Cmax [5]: 9480 nM; AUC at 24 h [6]: 86 µM·h; bioavailability [7]: 64%; CLint scaled [8]: < 21 mL/min/kg

For `COc1ncc(OC)c2c(C(=O)C(=O)N3CCN(C(=O)c4ccccc4)CC3)c[nH]c12`, which Vd [9] is on record?
Its Vd is 1.1 L/kg.

What about the Cmax [5] of the same compound?
The Cmax was 1890 nM.

And the AUC at 24 h [6]?
The AUC at 24 h was 6.3 µM·h.

With `Cc1ccn(-c2ncc(F)c3c(C(=O)C(=O)N4CCN(C(=O)c5ccccc5)CC4)c[nH]c23)n1` as the compound, how does the Vd [9] read?
The Vd was 0.6 L/kg.

What about the Cmax [5] of the same compound?
Its Cmax is 498 nM.

And the AUC (Rattus norvegicus [10])?
Its AUC is 2.1 µM·h.

And the F (Rattus norvegicus [11])?
The F was 61%.

And the CLint scaled [8]?
The CLint scaled was less than 21 mL/min/kg.

Which Vd [9] does the source give for `O=C(C(=O)N1CCN(C(=O)c2ccccc2)CC1)c1c[nH]c2c(-n3cncn3)ncc(F)c12` here?
Its Vd is 0.26 L/kg.

What about the Cmax [5] of the same compound?
Its Cmax is 8760 nM.

What about the F (Rattus norvegicus [11]) of the same compound?
Its F is 95%.

And the CLint scaled [8]?
The CLint scaled was less than 21 mL/min/kg.

For `O=C(NCCN1CCOCC1)c1cc(-c2ncc(F)c3c(C(=O)C(=O)N4CCN(C(=O)c5ccccc5)CC4)c[nH]c23)n[nH]1`, which CLint scaled [8] is on record?
The CLint scaled was greater than 29 mL/min/kg.

Which results are given for `Cc1ncn(-c2ncc(F)c3c(C(=O)C(=O)N4CCN(C(=O)c5ccccc5)CC4)c[nH]c23)n1`?
Vd [9]: 0.18 L/kg; AUC (Rattus norvegicus [10]): 160 µM·h; F (Rattus norvegicus [11]): 77%; CLint scaled [8]: < 21 mL/min/kg

For `CNC(=O)c1cc(-c2ncc(F)c3c(C(=O)C(=O)N4CCN(C(=O)c5ccccc5)CC4)c[nH]c23)n[nH]1`, which CLint scaled [8] is on record?
The CLint scaled was no more than 29 mL/min/kg.

With `O=C(C(=O)N1CCN(C(=O)c2ccccc2)CC1)c1c[nH]c2c(-c3cnccn3)ncc(F)c12` as the compound, how does the CLint scaled [8] read?
The CLint scaled was no more than 29 mL/min/kg.

Which Vd [9] does the source give for `O=C(C(=O)N1CCN(C(=O)c2ccccc2)CC1)c1c[nH]c2c(-c3cnco3)ncc(F)c12` here?
The Vd was 0.14 L/kg.

And the clearance [12]?
The clearance was 1.4 mL/min/kg.

What about the Cmax [5] of the same compound?
Its Cmax is 1290 nM.

And the AUC at 24 h [6]?
Its AUC at 24 h is 12 µM·h.

And the bioavailability [7]?
The bioavailability was 20%.

And the CLint scaled [8]?
The CLint scaled was less than 21 mL/min/kg.

With `NC(=O)c1cc(-c2ncc(F)c3c(C(=O)C(=O)N4CCN(C(=O)c5ccccc5)CC4)c[nH]c23)n[nH]1` as the compound, how does the CLint scaled [8] read?
Its CLint scaled is no more than 29 mL/min/kg.

For `CN(C)C(=O)c1cc(-c2ncc(F)c3c(C(=O)C(=O)N4CCN(C(=O)c5ccccc5)CC4)c[nH]c23)n[nH]1`, which CLint scaled [8] is on record?
Its CLint scaled is less than 21 mL/min/kg.

For `O=C(C(=O)N1CCN(C(=O)c2ccccc2)CC1)c1c[nH]c2c(-c3cc[nH]n3)ncc(F)c12`, which Vd [9] is on record?
Its Vd is 0.25 L/kg.

And the Cmax [5]?
The Cmax was 1400 nM.

And the AUC (Rattus norvegicus [10])?
The AUC was 12.5 µM·h.

What about the F (Rattus norvegicus [11]) of the same compound?
The F was 33%.

What about the CLint scaled [8] of the same compound?
Its CLint scaled is less than 21 mL/min/kg.

Which results are given for `NC(=O)c1ncc(F)c2c(C(=O)C(=O)N3CCN(C(=O)c4ccccc4)CC3)c[nH]c12`?
Vd [9]: 1.4 L/kg; Cmax [5]: 603 nM; AUC (Rattus norvegicus [10]): 2.6 µM·h; F (Rattus norvegicus [11]): 68%; CLint scaled [8]: < 21 mL/min/kg

For `CNC(=O)c1ncc(F)c2c(C(=O)C(=O)N3CCN(C(=O)c4ccccc4)CC3)c[nH]c12`, which Vd [9] is on record?
The Vd was 0.74 L/kg.

What about the Cmax [5] of the same compound?
Its Cmax is 326 nM.

And the AUC (Rattus norvegicus [10])?
The AUC was 1.5 µM·h.

What about the F (Rattus norvegicus [11]) of the same compound?
Its F is 63%.

And the CLint scaled [8]?
The CLint scaled was less than 21 mL/min/kg.
